IC50 and ED50 data for 19 molecules are collected here from ChEMBL document CHEMBL1129797, “Dual metalloprotease inhibitors. 6. Incorporation of bicyclic and substituted monocyclic azepinones as dipeptide surrogates in angiotensin-converting enzyme/neutral endopeptidase inhibitors” (J Med Chem, 1996).

For assay [1], the target named is T1, Angiotensin-converting enzyme (Oryctolagus cuniculus, UniProt P12822).
T1 sequence (P12822 whole entry): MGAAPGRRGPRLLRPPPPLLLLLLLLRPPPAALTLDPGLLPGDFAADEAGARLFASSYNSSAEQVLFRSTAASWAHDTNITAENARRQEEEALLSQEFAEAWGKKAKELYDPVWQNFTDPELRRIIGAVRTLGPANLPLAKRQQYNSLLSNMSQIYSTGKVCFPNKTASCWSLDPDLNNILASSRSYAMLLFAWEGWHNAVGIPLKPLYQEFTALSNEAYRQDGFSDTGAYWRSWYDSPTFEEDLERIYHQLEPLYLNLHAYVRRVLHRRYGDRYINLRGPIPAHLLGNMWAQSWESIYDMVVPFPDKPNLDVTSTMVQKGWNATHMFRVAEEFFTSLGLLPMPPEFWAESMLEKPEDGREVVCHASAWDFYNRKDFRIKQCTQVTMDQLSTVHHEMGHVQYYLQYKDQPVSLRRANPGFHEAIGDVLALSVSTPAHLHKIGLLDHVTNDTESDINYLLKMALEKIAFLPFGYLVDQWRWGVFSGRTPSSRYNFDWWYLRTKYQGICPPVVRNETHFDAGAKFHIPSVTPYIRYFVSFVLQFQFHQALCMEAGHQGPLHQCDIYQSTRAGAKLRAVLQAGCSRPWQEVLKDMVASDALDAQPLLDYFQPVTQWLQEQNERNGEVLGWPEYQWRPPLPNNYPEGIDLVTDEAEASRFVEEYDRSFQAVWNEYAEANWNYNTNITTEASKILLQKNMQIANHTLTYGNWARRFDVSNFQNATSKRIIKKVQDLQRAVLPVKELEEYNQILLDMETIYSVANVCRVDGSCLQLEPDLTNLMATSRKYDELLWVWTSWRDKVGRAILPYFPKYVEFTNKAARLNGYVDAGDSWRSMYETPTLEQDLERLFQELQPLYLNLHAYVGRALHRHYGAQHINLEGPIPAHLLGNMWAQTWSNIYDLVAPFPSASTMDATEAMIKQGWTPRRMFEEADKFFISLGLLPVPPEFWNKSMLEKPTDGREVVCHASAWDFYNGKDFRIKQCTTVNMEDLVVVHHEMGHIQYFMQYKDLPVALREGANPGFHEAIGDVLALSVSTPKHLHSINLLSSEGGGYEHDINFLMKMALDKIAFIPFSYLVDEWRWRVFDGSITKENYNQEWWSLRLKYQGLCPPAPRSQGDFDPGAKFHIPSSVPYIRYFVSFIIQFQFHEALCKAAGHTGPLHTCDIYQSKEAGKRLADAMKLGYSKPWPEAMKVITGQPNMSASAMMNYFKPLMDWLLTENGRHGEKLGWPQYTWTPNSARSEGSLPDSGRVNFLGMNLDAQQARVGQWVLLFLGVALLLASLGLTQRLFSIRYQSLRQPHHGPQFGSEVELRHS
The assay can be described thus: In vitro inhibition of Angiotensin I converting enzyme isolated from rabbit lung extract. The assay is classed as tissue-based. In short, it runs like this: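 Rabbit lung acetone powder extract (1:20 dilution) as enzyme source; spectrophotometric hippuric acid formation from hippuryl-L-histidyl-L-leucine (5 mM final). Final concentrations: 100 mM phosphate buffer pH 8.3, 300 mM NaCl; varied inhibitor concentrations or vehicle. Incubated 30 min at 37 °C. Stopped with 1 N HCl, then ethyl acetate added.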

The target in the next assay is T2, Neprilysin (Rattus norvegicus, UniProt P07861).
T2 sequence (P07861 whole entry): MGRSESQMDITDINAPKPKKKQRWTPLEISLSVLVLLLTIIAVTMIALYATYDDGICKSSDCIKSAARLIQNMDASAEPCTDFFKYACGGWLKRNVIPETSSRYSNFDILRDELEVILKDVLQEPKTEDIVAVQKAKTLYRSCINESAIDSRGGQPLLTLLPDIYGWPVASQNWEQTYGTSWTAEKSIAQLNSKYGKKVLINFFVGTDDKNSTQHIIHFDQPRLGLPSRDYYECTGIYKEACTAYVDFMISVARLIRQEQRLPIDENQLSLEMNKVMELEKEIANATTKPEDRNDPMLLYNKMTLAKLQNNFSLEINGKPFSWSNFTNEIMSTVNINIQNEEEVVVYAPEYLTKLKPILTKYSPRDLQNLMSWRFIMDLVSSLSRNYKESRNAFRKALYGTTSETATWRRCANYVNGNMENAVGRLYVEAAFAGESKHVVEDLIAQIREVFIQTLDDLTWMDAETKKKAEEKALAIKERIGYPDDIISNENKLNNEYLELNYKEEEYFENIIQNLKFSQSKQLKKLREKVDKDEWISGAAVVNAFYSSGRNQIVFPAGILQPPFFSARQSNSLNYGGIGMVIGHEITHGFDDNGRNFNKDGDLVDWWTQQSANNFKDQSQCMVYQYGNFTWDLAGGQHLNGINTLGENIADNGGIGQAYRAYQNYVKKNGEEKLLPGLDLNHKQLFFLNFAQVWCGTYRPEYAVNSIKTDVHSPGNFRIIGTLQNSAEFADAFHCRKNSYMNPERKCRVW
The assay can be described thus: In vitro inhibition of purified rat kidney Neutral endopeptidase. In short, it runs like this:
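Rat kidney membrane enzyme solubilized (1% deoxycholate, papain/DTT, 37 °C 90 min), purified by gel filtration and phenyl sepharose. Enzyme in 0.05% Triton X-100 with 50 mM Tris-HCl pH 7.5, preincubated 10 min with inhibitor; 0.5 mM dansyl-Gly-Phe-Arg added. Incubated 37 °C, 30 min; stopped with HCl. Dansyl-Gly extracted into ethyl acetate; fluorescence ex 342/em 510 nm, zero-time corrected, versus no-inhibitor.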

The subject of the next assay is Rattus norvegicus. The assay can be described thus: Intravenous effective dose required to inhibit 50% of the AI pressor response in normotensive rats. It counts as functional. Summed up: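 Conscious male Sprague-Dawley rats (220-240 g), aortic and vena caval catheters, four per assay. Various doses given iv in 5% NaHCO3. AI (310 ng/kg iv) pressor responses taken before dosing and at 2-30 min intervals up to 6 h. Maximum-inhibition time point per dose used for the dose-response curve; ED50 interpolated.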

For the molecule `C[C@H]1CCC[C@H](NC(=O)[C@@H](S)Cc2ccccc2)C(=O)N1CC(=O)O`, the figures for the half-inhibitory concentration (IC50) (in assay [1]; on Neprilysin) were 8 nM and 49 nM, respectively. Moreover, in the assay on Rattus norvegicus, the ED50 stood at 0.11 µmol/kg.
The like results for `C[C@@H](C(=O)O)N1CCCC[C@H](NC(=O)[C@@H](S)Cc2ccccc2)C1=O` were, in that order, 26 nM, 92 nM and 1.22 µmol/kg.
On to `O=C(O)CN1C(=O)[C@@H](NC(=O)[C@@H](S)Cc2ccccc2)CCC[C@@H]1CCO`, for which the IC50 in assay [1] was determined as 25 nM; against Neprilysin, 31 nM. The ED50 with Rattus norvegicus was 0.08 µmol/kg.
As to `O=C(O)CN1C(=O)[C@@H](NC(=O)[C@@H](S)Cc2ccccc2)CCC[C@@H]1CC1CC1`, the figures for the IC50 (in assay [1]; against Neprilysin) were 23 nM and 140 nM, respectively.
For `CCC[C@H]1CCC[C@H](NC(=O)[C@@H](S)Cc2ccccc2)C(=O)N1CC(=O)O`, the half-maximal inhibitory concentration (IC50) worked out at 11 nM in assay [1] and 40 nM at Neprilysin. In the assay with Rattus norvegicus, it took a dose of 0.06 µmol/kg to reach the 50% effect level (ED50).
As for `O=C(O)CN1C(=O)[C@@H](NC(=O)[C@@H](S)Cc2ccccc2)CCC[C@@H]1C1CCCC1`, the IC50 in assay [1] worked out at 17 nM; against Neprilysin, 1650 nM.
Take `C=CC[C@H]1CCC[C@H](NC(=O)[C@@H](S)Cc2ccccc2)C(=O)N1CC(=O)O`: the IC50 in assay [1] is 7 nM; on Neprilysin, 64 nM. Also, the 50% effective dose (ED50) in the assay with Rattus norvegicus was 0.04 µmol/kg.
`CCC[C@H]1CCC[C@H](NC(=O)[C@@H](S)Cc2ccccc2)C(=O)N1[C@@H](CC)C(=O)O`: the IC50 in assay [1] is 25 nM; against Neprilysin, 86 nM.
As to `C[C@H](NC(=O)[C@@H](S)Cc1ccccc1)C(=O)N1CCC[C@H]1C(=O)O`, in the assay on Rattus norvegicus, the ED50 worked out at 0.06 µmol/kg.
For the molecule `O=C(O)CN1CCCC[C@H](NC(=O)[C@@H](S)Cc2ccccc2)C1=O`, the figures for the IC50 (in assay [1]; on Neprilysin) were 22 nM and 82 nM, respectively. This molecule also came in with a median effective dose (ED50) with Rattus norvegicus of 0.84 µmol/kg.
`O=C(O)CN1C(=O)[C@@H](NC(=O)[C@@H](S)Cc2ccccc2)CCc2ccccc21`: the half-maximal inhibitory concentration (IC50) in assay [1] is 12 nM; on Neprilysin, 6 nM. Further, the median effective dose (ED50) in the assay on Rattus norvegicus came to 0.02 µmol/kg.
Regarding `C[C@@H]1CCC[C@H](NC(=O)[C@@H](S)Cc2ccccc2)C(=O)N1CC(=O)O`, the half-inhibitory concentration (IC50) in assay [1] was 16 nM; at Neprilysin it was 149 nM.
The matching figures for `CCC[C@@H]1CCC[C@H](NC(=O)[C@@H](S)Cc2ccccc2)C(=O)N1CC(=O)O`: 14 nM and 466 nM.
Regarding `CC(C)C[C@H]1CCC[C@H](NC(=O)[C@@H](S)Cc2ccccc2)C(=O)N1CC(=O)O`, the IC50 in assay [1] was 10 nM; against Neprilysin, 1660 nM.
The like results for `CC(C)[C@@H](C(=O)O)N1CCCC[C@H](NC(=O)[C@@H](S)Cc2ccccc2)C1=O` were, in that order, 907 nM and 1000 nM.
The matching figures for `O=C(N[C@H]1CCCCN([C@@H](Cc2ccccc2)C(=O)O)C1=O)[C@@H](S)Cc1ccccc1`: 479 nM and 32 nM.
On to `O=C(N[C@H]1CCC[C@H]2CCC[C@@H](C(=O)O)N2C1=O)[C@@H](S)Cc1ccccc1`, for which the IC50 worked out at 11 nM in assay [1] and 25 nM against Neprilysin. In the assay on Rattus norvegicus, this molecule had an ED50 of 0.12 µmol/kg.
The like results for `O=C(N[C@H]1CCC[C@H]2CC[C@@H](C(=O)O)N2C1=O)[C@@H](S)Cc1ccccc1` were, in that order, 5 nM, 18 nM and 0.06 µmol/kg.
With `CCC[C@H]1CCC[C@H](NC(=O)[C@@H](S)Cc2ccccc2)C(=O)N1[C@@H](C)C(=O)O`, the IC50 in assay [1] is 5 nM; on Neprilysin, 17 nM. The 50% effect level with Rattus norvegicus (ED50) was put at a dose of 0.12 µmol/kg.

Broadly, the IC50 is the concentration that inhibits the measured activity by half. High values mean weaker potency in that assay, low ones greater potency in that assay. Broadly, the ED50 is the dose at which the effect has come halfway, by size or by number of responders.
